Experimental data: ChEMBL document CHEMBL2169850, “3,6-bis(3-alkylguanidino)acridines as DNA-intercalating antitumor agents” (Eur J Med Chem, 2012)
Active and inactive are the calls of the source. The calls are words filed in the database; no cut-off is given here.

Experiments:
[1] = test system: HL-60; assay: Induction of necrosis in human HL60 cells at 5 to 25 uM incubated for 72 hrs by AnnexinV/propidium iodide staining method; format: functional, cell-based
Summary of the method: (§1)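 HL-60 cells (1.5 × 10^5) were exposed to compound, then stained 10 min with Annexin V-FITC in HEPES/CaCl2/NaCl binding buffer. Cells were washed, briefly stained with propidium iodide and analysed by flow cytometry for apoptotic and necrotic fractions. Mean ± SD of at least three independent experiments.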

[2] = test system: Nucleic Acid; assay: Binding affinity to calf thymus DNA at 6.5 uM by CD spectroscopy; format: nucleic-acid assay; settings: Bos taurus
Summary of the method: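 CD spectra were recorded in 1 mm quartz cuvettes in 0.01 M Tris, pH 7.4, with 6.52 µM compound and ctDNA. Each spectrum is the mean of three scans after buffer background subtraction.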

[3] = test system: HL-60; assay: Cell cycle arrest in human HL60 cells assessed as accumulation at G2/M phase at 5 uM incubated for 48 hrs by flow cytometry (reference value: 16.42 +/- 1.03%); format: functional
[4] = test system: HL-60; assay: Induction of apoptosis in human HL60 cells at 5 to 25 uM incubated for 24 hrs by AnnexinV/propidium iodide staining method; format: functional, cell-based
Summary of the method: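 HL-60 cells (1.5 × 10^5) were treated at 5–25 µM for 24, 48 or 72 h and harvested. They were stained with Annexin V-FITC for 10 min in HEPES/CaCl2/NaCl binding buffer, washed, briefly stained with PI (1 mg/mL) and analysed by flow cytometry for apoptosis and necrosis. Mean ± SD, n ≥ 3.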

[5] = test system: HL-60; assay: Induction of necrosis in human HL60 cells at 5 to 25 uM incubated for 24 hrs by AnnexinV/propidium iodide staining method; format: functional, cell-based; summary of the method: as §1
[6] = test system: HL-60; assay: Antiproliferative activity against human HL60 cells assessed as cell number at 25 uM incubated for 24 hrs by Coulter counting method; format: functional
Summary of the method: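 HL-60 cells in RPMI with 10% heat-inactivated FCS, antibiotics and amphotericin, 37 °C, 5% CO2, seeded in 60 mm dishes. Compound added at 5, 15 or 25 µM for 24, 48 or 72 h. Absolute cell counts taken by Coulter counter and expressed as percentage of untreated control. Mean ± SD of at least three independent experiments; one-way ANOVA with Tukey test, p < 0.05.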

[7] = test system: Nucleic Acid; assay: Binding affinity to Escherichia coli pUC19 DNA assessed as reduction in DNA mobility to 5 to 80 uM by EMSA; format: nucleic-acid assay
Summary of the method: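 Supercoiled pUC19 plasmid incubated with compound at 5, 20, 40, 60 or 80 µM. Native agarose gel electrophoresis run with no ethidium bromide in the gel; band mobility was then read.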

[8] = test system: HL-60; assay: Cell cycle arrest in human HL60 cells assessed as accumulation at G1 phase at 5 uM incubated for 72 hrs by flow cytometry (reference value: 47.02 +/- 6.19%); format: functional
[9] = test system: HL-60; assay: Drug uptake in human HL60 cells with normal morphology at 50 uM incubated for 18 hrs by fluorescence microscopy; format: ADME, cell-based; settings: hl-60, 18 h
Summary of the method: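 HL-60 cells were treated with 50 µM compound for 18 h, washed with PBS, resuspended in HBSS and mounted as native slides. Cells were imaged by inverted fluorescence microscopy at 40×, with excitation 360/40 and emission 470/40. The fluorescence channel was merged with brightfield images.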

[10] = test system: Nucleic Acid; assay: Binding affinity to calf thymus DNA at 9.6 uM by spectrofluorimetric titration assay; format: nucleic-acid assay; settings: Bos taurus
Summary of the method: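 Fluorescence titration at 25 °C in 0.01 M Tris, pH 7.4. Compound (9.58 × 10^-6 M) was titrated with ctDNA from 0 to 2.57 × 10^-4 M bp, excited at 384 nm, and emission recorded from 400 to 600 nm. K and n were obtained from McGhee–von Hippel fits of Scatchard data.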

Activity [2] | Activity [7] | Drug uptake [9] | Activity [10] | Structure (SMILES) | Activity [1] | Activity [3] | Activity [4] | Activity [5] | Activity [6] | Activity [8]
Active | Active |  |  | CCNC(=N)Nc1ccc2cc3ccc(NC(=N)NCC)cc3nc2c1.Cl.Cl.O | inactive | inactive | inactive | inactive | 71.98% | inactive
Active | inactive | Active | Active | CCCCCCNC(=N)Nc1ccc2cc3ccc(NC(=N)NCCCCCC)cc3nc2c1.Cl.Cl.O | Active | 11.36% |  |  | 76.71% | 48.93%
